Columns and labels:
[1] = system: Keratinocyte; assay: Induction of proimflammatory activity in human primary epidermal keratinocytes assessed as IL-8 release after 6 hrs relative to ingenol 3-angelate; assay type: functional
Method in brief: (§1)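 Adult log-phase primary epidermal keratinocytes were seeded at 10,000 cells/well. Cells were incubated with titrated compound for 6 h at 37 °C in 5% CO2. Secreted IL8 was measured by Meso Scale 4-spot cytokine plates or by HTRF. EC50 and Emax were referenced to the maximal response of ingenol 3-angelate.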

[2] = system: Keratinocyte; assay: Induction of proimflammatory activity in human primary epidermal keratinocytes assessed as TNFalpha release after 6 hrs relative to ingenol 3-angelate; assay type: functional
Method in brief: (§2)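 Adult log-phase primary epidermal keratinocytes were seeded at 10,000 cells/well. Cells were incubated with titrated compound for 6 h at 37 °C in 5% CO2. Secreted TNFα was measured by Meso Scale 4-spot cytokine plates. EC50 and Emax were referenced to the maximal response of ingenol 3-angelate.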

[3] = molecular target: Protein kinase C delta type (Homo sapiens, UniProt Q05655); assay: Activation of PKCdelta (unknown origin) after 40 mins
Method in brief: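 In vitro PKCδ phosphorylation of a PKC peptide substrate, with 0.05 mg/mL phosphatidylserine and no diacylglycerol. Compounds were tested as a twelve-point semilog dilution series starting at 10 µM. The reaction was started with ATP and run 40 min at room temperature.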

[4] = Immunostimulatory activity in polymorphonuclear leukocytes (unknown origin) assessed as induction of oxidative burst after 40 mins by fluorescence assay relative to ingenol 3-angelate; assay type: functional
Method in brief: (§3)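 PMN were isolated from fresh buffy coats. Cells were incubated 40 min at ambient temperature with titrated compound (top concentration 10 µM) pre-mixed with hydroethidine. Respiratory burst was read as fluorescence at ex 485/em 579 nm. EC50 is the concentration giving 50% of the maximum effect of ingenol 3-angelate; Emax is the maximal response relative to it.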

[5] = Immunostimulatory activity in polymorphonuclear leukocytes (unknown origin) assessed as induction of oxidative burst after 40 mins by fluorescence assay; assay type: functional, cell-based; method in brief: as §3
[6] = Chemical stability of the compound in aqueous buffer with less than 30% organic solvent assessed as compound recovery at pH 7.4 measured over 16 hrs by HPLC analysis; assay type: physicochemical; details: read-out: Drug recovery
Method in brief: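 A DMSO stock was diluted into pre-heated (37 °C) aqueous buffer pH 7.4 to ≤30% v/v organic content. The solution was held at 37 °C in the HPLC autosampler and injected within 5 min, then repeatedly over 16 h. Recovery was taken from the decrease in compound peak area, with UV detection normally at 270 nm.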

[7] = system: Keratinocyte; assay: Induction of proimflammatory activity in human primary epidermal keratinocytes assessed as TNFalpha release after 6 hrs; assay type: functional, cell-based; method in brief: as §2
[8] = system: HeLa; assay: Induction of necrosis in human HeLa cells assessed as remaining metabolic activity after 30 mins by resazurin dye-based assay; assay type: functional; details: 0.5 h, read-out: LC50 (the source's name)
Method in brief: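 HeLa cells were exposed to increasing concentrations up to 400 µM for 30 min at 37 °C. Metabolic activity was then measured with a resazurin-based dye (PrestoBlue). LC50 is the concentration giving 50% loss of metabolic activity.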

[9] = system: Keratinocyte; assay: Induction of proimflammatory activity in human primary epidermal keratinocytes assessed as IL-8 release after 6 hrs; assay type: functional, cell-based; method in brief: as §1

Chain of Protein kinase C delta type (Q05655 whole entry): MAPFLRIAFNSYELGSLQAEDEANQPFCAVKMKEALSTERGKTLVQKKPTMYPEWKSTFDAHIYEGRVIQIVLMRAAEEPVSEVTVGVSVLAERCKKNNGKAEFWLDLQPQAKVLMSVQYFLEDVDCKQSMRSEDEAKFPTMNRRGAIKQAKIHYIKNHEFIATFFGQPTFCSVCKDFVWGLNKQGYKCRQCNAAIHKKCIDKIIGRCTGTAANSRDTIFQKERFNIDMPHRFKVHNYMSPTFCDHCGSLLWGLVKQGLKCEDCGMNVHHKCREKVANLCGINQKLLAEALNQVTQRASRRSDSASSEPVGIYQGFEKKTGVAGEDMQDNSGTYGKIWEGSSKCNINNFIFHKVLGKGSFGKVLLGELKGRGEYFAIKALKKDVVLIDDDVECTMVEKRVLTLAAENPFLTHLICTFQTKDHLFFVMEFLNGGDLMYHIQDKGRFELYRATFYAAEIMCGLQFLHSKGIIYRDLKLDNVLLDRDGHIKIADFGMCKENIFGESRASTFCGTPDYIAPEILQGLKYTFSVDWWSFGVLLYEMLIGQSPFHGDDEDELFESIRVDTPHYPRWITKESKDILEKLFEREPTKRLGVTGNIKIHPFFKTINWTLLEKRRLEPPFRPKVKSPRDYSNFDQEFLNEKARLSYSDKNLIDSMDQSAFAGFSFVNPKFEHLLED

Row | SMILES | Emax [1] [%] | Emax [2] [%] | EC50 [3] [nM] | Emax [4] [%] | EC50 [5] [nM] | remaining at 16 h [6] [%] | EC50 [7] [nM] | CC50 [8] [nM] | EC50 [9] [nM]
1 | CC1=C[C@]23C(=O)[C@@H](C=C(CO)[C@@H](O)[C@]2(O)[C@H]1OC(=O)c1ccccc1)[C@H]1[C@@H](C[C@H]3C)C1(C)C | 54 | 60 | 6.1 | 110 | 6 |  |  |  | 
2 | CNc1cccc(Cl)c1C(=O)O[C@H]1C(C)=C[C@]23C(=O)[C@@H](C=C(CO)[C@@H](O)[C@]12O)[C@H]1[C@@H](C[C@H]3C)C1(C)C | 105 | 97 |  | 124 | 21 | > 95 | 21 | 145000 | 18
3 | CNc1cccc(F)c1C(=O)O[C@H]1C(C)=C[C@]23C(=O)[C@@H](C=C(CO)[C@@H](O)[C@]12O)[C@H]1[C@@H](C[C@H]3C)C1(C)C | 145 | 174 |  | 123 | 9.3 | 74 | 4.1 | 152000 | 3
4 | CC1=C[C@]23C(=O)[C@@H](C=C(CO)[C@@H](O)[C@]2(O)[C@H]1OC(=O)c1c(C)cccc1NCc1ccccc1)[C@H]1[C@@H](C[C@H]3C)C1(C)C | 122 | 126 |  | 103 | 42 | > 95 | 7.6 | 187000 | 3.8
5 | COc1cccc(NCc2ccccc2)c1C(=O)O[C@H]1C(C)=C[C@]23C(=O)[C@@H](C=C(CO)[C@@H](O)[C@]12O)[C@H]1[C@@H](C[C@H]3C)C1(C)C | 117 | 120 |  | 112 | 23 | > 95 | 19 | 400000 | 6.6
6 | CC(=O)Nc1cccc(C)c1C(=O)O[C@H]1C(C)=C[C@]23C(=O)[C@@H](C=C(CO)[C@@H](O)[C@]12O)[C@H]1[C@@H](C[C@H]3C)C1(C)C | 92 | 92 | 988 | 113 | 538 | 82 | 632 |  | 534
7 | CC1=C[C@]23C(=O)[C@@H](C=C(CO)[C@@H](O)[C@]2(O)[C@H]1OCc1ccccc1)[C@H]1[C@@H](C[C@H]3C)C1(C)C | 58 |  | > 10000 |  | 4540 | > 95 |  | 378000 | 4520
8 | CC1=C[C@]23C(=O)[C@@H](C=C(CO)[C@@H](O)[C@]2(O)[C@H]1OC(=O)c1ccccc1C)[C@H]1[C@@H](C[C@H]3C)C1(C)C | 58 | 64 |  | 107 | 5.7 | 73 | 13 | 115000 | 15
9 | CC1=C[C@]23C(=O)[C@@H](C=C(CO)[C@@H](O)[C@]2(O)[C@H]1OC(=O)c1ccccc1C(C)C)[C@H]1[C@@H](C[C@H]3C)C1(C)C | 86 | 96 |  | 120 | 11 | 70 | 5.7 | 110000 | 4.4
10 | COc1ccccc1C(=O)O[C@H]1C(C)=C[C@]23C(=O)[C@@H](C=C(CO)[C@@H](O)[C@]12O)[C@H]1[C@@H](C[C@H]3C)C1(C)C | 100 | 100 | 25.7 | 107 | 6.8 | 70 | 38 | 220000 | 42
11 | CC1=C[C@]23C(=O)[C@@H](C=C(CO)[C@@H](O)[C@]2(O)[C@H]1OC(=O)c1ccccc1OC(C)C)[C@H]1[C@@H](C[C@H]3C)C1(C)C | 105 | 101 |  | 113 | 8.7 | 65 | 4 | 192000 | 2.7
12 | CC1=C[C@]23C(=O)[C@@H](C=C(CO)[C@@H](O)[C@]2(O)[C@H]1OC(=O)c1ccccc1N)[C@H]1[C@@H](C[C@H]3C)C1(C)C | 101 | 112 |  | 116 | 15 | 58 | 5.5 | 199000 | 3.4
13 | CC1=C[C@]23C(=O)[C@@H](C=C(CO)[C@@H](O)[C@]2(O)[C@H]1OC(=O)c1ccccc1NCc1ccccc1)[C@H]1[C@@H](C[C@H]3C)C1(C)C | 115 | 128 |  | 127 | 8.6 | 65 | 1.5 | 168000 | 1.2
14 | CCCCCCCCCCCCNc1ccccc1C(=O)O[C@H]1C(C)=C[C@]23C(=O)[C@@H](C=C(CO)[C@@H](O)[C@]12O)[C@H]1[C@@H](C[C@H]3C)C1(C)C | 111 | 150 |  | 78 | 25 |  | 14 | 400000 | 16
15 | CCCCCCCCCCCCCCCCNc1ccccc1C(=O)O[C@H]1C(C)=C[C@]23C(=O)[C@@H](C=C(CO)[C@@H](O)[C@]12O)[C@H]1[C@@H](C[C@H]3C)C1(C)C | 125 | 120 |  | 94 | 1340 | 90 | 200 |  | 61
16 | COc1cccc(OC)c1C(=O)O[C@H]1C(C)=C[C@]23C(=O)[C@@H](C=C(CO)[C@@H](O)[C@]12O)[C@H]1[C@@H](C[C@H]3C)C1(C)C | 107 | 113 | 156 | 116 | 84 | > 95 | 57 | 400000 | 44
17 | CC1=C[C@]23C(=O)[C@@H](C=C(CO)[C@@H](O)[C@]2(O)[C@H]1OC(=O)c1c(Cl)cccc1Cl)[C@H]1[C@@H](C[C@H]3C)C1(C)C | 45 | 42 | 19.8 | 123 | 21 | > 95 | 278 | 59000 | 113
18 | CC1=C[C@]23C(=O)[C@@H](C=C(CO)[C@@H](O)[C@]2(O)[C@H]1OC(=O)c1c(C)cccc1Cl)[C@H]1[C@@H](C[C@H]3C)C1(C)C | 52 | 52 |  | 130 | 6.6 | > 95 | 54 | 126000 | 51
19 | COc1cccc(N)c1C(=O)O[C@H]1C(C)=C[C@]23C(=O)[C@@H](C=C(CO)[C@@H](O)[C@]12O)[C@H]1[C@@H](C[C@H]3C)C1(C)C | 111 | 83 |  | 109 | 25 | > 95 | 108 |  | 41
20 | CC1=C[C@]23C(=O)[C@@H](C=C(CO)[C@@H](O)[C@]2(O)[C@H]1OC(=O)c1c(N)cccc1Cl)[C@H]1[C@@H](C[C@H]3C)C1(C)C | 104 | 108 |  | 161 | 7.1 | 93 | 28 | 185000 | 20
21 | CC1=C[C@]23C(=O)[C@@H](C=C(CO)[C@@H](O)[C@]2(O)[C@H]1OC(=O)c1c(N)cccc1F)[C@H]1[C@@H](C[C@H]3C)C1(C)C | 104 | 104 |  | 133 | 12 | 66 | 10 | 201000 | 8.6
22 | CNc1cccc(C)c1C(=O)O[C@H]1C(C)=C[C@]23C(=O)[C@@H](C=C(CO)[C@@H](O)[C@]12O)[C@H]1[C@@H](C[C@H]3C)C1(C)C | 127 | 143 |  | 136 | 46 | > 95 | 16 | 105000 | 12
23 | C/C=C(/C)C(=O)O[C@H]1C(C)=C[C@]23C(=O)[C@@H](C=C(CO)[C@@H](O)[C@]12O)[C@H]1[C@@H](C[C@H]3C)C1(C)C [INGENOL MEBUTATE] |  |  |  |  | 8.7 |  |  | 230000 | 
